Data taken from article PMC10925991 (Heliyon, 2024).

Assays:
[1] = tested on: RPE-1 human normal Retina pigmented epithelium cells; assay: MTT anti-proliferative assay, RPE-1; format: cell-based; conditions: RPE-1, 48 h, read-out: IC50 (μM) ± SD RPE-1
How it was run: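 RPE-1 cells were grown at 37 °C (5% CO₂, humidified) in RPMI-1640 with 10% heat-inactivated FBS and 100 U/mL penicillin/streptomycin. After 24 h, the medium was changed to serum-free, and serial dilutions of test compound in DMSO were added for 48 h. MTT solution (2.5 mg/mL) was then added for 4 h, formazan was dissolved in DMSO, and A590 was read. Triplicates were repeated on three days. % cytotoxicity = (1 − As/Ab) × 100, from which IC50 was derived.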

[2] = tested on: MCF-7 breast adenocarcinoma cells; assay: MTT anti-proliferative assay, MCF-7; format: cell-based; conditions: Homo sapiens, MCF7, 48 h, read-out: IC50 (μM) ± SD MCF-7

Compound | IC50 [1] [µM] | IC50 [2] [µM]
O=c1[nH]c(=S)[nH]c2nc(-c3ccccc3)cc(-c3ccc4ccccc4n3)c12 [Compound 1, 7-phenyl-5-(quinolin-2-yl)-2-thioxo-2,3-dihydropyrido[2,3-d] pyrimidin-4(1H)-one] | 54.2 ± 2.3 | 45.5 ± 2.5
CSc1nc2nc(-c3ccccc3)cc(-c3ccc4ccccc4n3)c2c(=O)[nH]1 [Compound 2, 2-(methylthio)-7-phenyl-5-(quinolin-2-yl) pyrido [2,3-d] pyrimidin-4(3H)-one] | 52.6 ± 1.9 | 43.2 ± 2.2
O=c1c2c(-c3ccc4ccccc4n3)cc(-c3ccccc3)nc2nc2n(-c3ccccc3)nc(-c3ccccc3)n12 [Compound 5a, 1,3,8-triphenyl-6-(quinolin-2-yl) pyrido [2,3-d] [1,2,4] triazolo[4,3-a] pyrimidin-5(1H)-one] | 26.4 ± 1.4 | 15.1 ± 2.3
CS(=O)(=O)c1nc2nc(-c3ccccc3)cc(-c3ccc4ccccc4n3)c2c(=O)[nH]1 [Compound 6, 2-(methylsulfonyl)-7-phenyl-5-(quinolin-2-yl) pyrido [2,3-d] pyrimidin-4(3H)-one] | 47.3 ± 1.7 | 37.8 ± 1.4
O=c1[nH]c(N2CCNCC2)nc2nc(-c3ccccc3)cc(-c3ccc4ccccc4n3)c12 [Compound 7a, 7-phenyl-2-(piperazin-1-yl)-5-(quinolin-2-yl) pyrido [2,3-d] pyrimidin-4(3H)-one] | 42.1 ± 1.9 | 31.2 ± 1.8
O=c1[nH]c(N2CCOCC2)nc2nc(-c3ccccc3)cc(-c3ccc4ccccc4n3)c12 [Compound 7b, 2-morpholino-7-phenyl-5-(quinolin-2-yl) pyrido [2,3-d] pyrimidin-4(3H)-one] | 43.5 ± 1.5 | 32.5 ± 1.3
O=C(O)c1ccccc1Nc1nc2nc(-c3ccccc3)cc(-c3ccc4ccccc4n3)c2c(=O)[nH]1 [Compound 8, 2-((4-oxo-7-phenyl-5-(quinolin-2-yl)-3,4-dihydropyrido[2,3-d]pyrimidin-2-yl)amino) benzoic acid] | 45.2 ± 1.5 | 35.4 ± 1.1
O=c1c2ccccc2[nH]c2nc3nc(-c4ccccc4)cc(-c4ccc5ccccc5n4)c3c(=O)n12 [Compound 9, 2-phenyl-4-(quinolin-2-yl)-5H-pyrido [2′,3':4,5] pyrimido [2,1-b] quinazoline-5,7(12H)-dione] | 21.2 ± 1.1 | 8.1 ± 2.1
CSc1nc(Cl)c2c(-c3ccc4ccccc4n3)cc(-c3ccccc3)nc2n1 [Compound 10, 4-chloro-2-(methylthio)-7-phenyl-5-(quinolin-2-yl) pyrido[2,3-d] pyrimidine] | 50.4 ± 1.8 | 40.1 ± 2.3
NNc1nc(NN)c2c(-c3ccc4ccccc4n3)cc(-c3ccccc3)nc2n1 [Compound 11, 2,4-dihydrazinyl-7-phenyl-5-(quinolin-2-yl) pyrido [2,3-d] pyrimidine] | 40.1 ± 1.6 | 29.5 ± 1.5
c1ccc(Nc2nc(Nc3ccccc3)c3c(-c4ccc5ccccc5n4)cc(-c4ccccc4)nc3n2)cc1 [Compound 13a, N^2, N^4,7-triphenyl-5-(quinolin-2-yl) pyrido [2,3-d] pyrimidine-2,4-diamine] | 34.7 ± 1.3 | 23.9 ± 2.1
Clc1ccc(Nc2nc(Nc3ccc(Cl)cc3)c3c(-c4ccc5ccccc5n4)cc(-c4ccccc4)nc3n2)cc1 [Compound 13b, N^2, N^4-bis(4-chlorophenyl)-7-phenyl-5-(quinolin-2-yl) pyrido [2,3-d] pyrimidine-2,4-diamine] | 32.4 ± 1.7 | 21.8 ± 2.2
COc1ccc(Nc2nc(Nc3ccc(OC)cc3)c3c(-c4ccc5ccccc5n4)cc(-c4ccccc4)nc3n2)cc1 [Compound 13c, N^2, N^4-bis(4-methoxyphenyl)-7-phenyl-5-(quinolin-2-yl) pyrido [2,3-d] pyrimidine-2,4-diamine] | 33.2 ± 1.4 | 22.5 ± 2.3
c1ccc(-c2cc(-c3ccc4ccccc4n3)c3c(N4CCNCC4)nc(N4CCNCC4)nc3n2)cc1 [Compound 14a, 7-phenyl-2,4-di (piperazin-1-yl)-5-(quinolin-2-yl) pyrido [2,3-d] pyrimidine] | 28.1 ± 1.6 | 18.7 ± 1.9
c1ccc(-c2cc(-c3ccc4ccccc4n3)c3c(N4CCOCC4)nc(N4CCOCC4)nc3n2)cc1 [Compound 14b, 4,4'-(7-phenyl-5-(quinolin-2-yl)pyrido [2,3-d]pyrimidine-2,4-diyl) dimorpholine] | 29.3 ± 1.1 | 19.2 ± 1.5
O=C(O)c1ccccc1Nc1nc(Nc2ccccc2C(=O)O)c2c(-c3ccc4ccccc4n3)cc(-c3ccccc3)nc2n1 [Compound 15, 2,2'-((7-phenyl-5-(quinolin-2-yl)pyrido [2,3-d]pyrimidine-2,4-diyl)bis(azanediyl)) dibenzoic acid] | 38.2 ± 1.1 | 27.1 ± 1.2
O=c1c2ccccc2nc2n1c1nc(-c3ccccc3)cc(-c3ccc4ccccc4n3)c1c1nc3ccccc3c(=O)n12 [Compound 16, 8-phenyl-6-(quinolin-2-yl)-11H,18H-pyrido [3′,2':5,6] pyrimido [2,1-b:4,3-b'] diquinazoline-11,18-dione] | 17.5 ± 1.8 | 6.2 ± 1.3
COc1cccc2c1C(=O)c1c(O)c3c(c(O)c1C2=O)C[C@@](O)(C(=O)CO)C[C@@H]3O[C@H]1C[C@H](N)[C@H](O)[C@H](C)O1 [Doxorubicin, reference compound] | 30.1 ± 3.1 | 10.5 ± 2.2
CNC(=O)c1cc(Oc2ccc(NC(=O)Nc3ccc(Cl)c(C(F)(F)F)c3)cc2)ccn1 [Sorafenib, reference compound] |  | 31
CS(=O)(=O)CCNCc1ccc(-c2ccc3ncnc(Nc4ccc(OCc5cccc(F)c5)c(Cl)c4)c3c2)o1 [lapatinib, reference compound] |  | 136
